Screening data: PubChem BioAssay, several laboratories
An excerpt weighted towards active compounds, which were near 2.2% of everything screened.
miR-122 sensor – inhibitors of miR-122 in Huh7 cells; actives 0.3% (n = 340,000); Huh7 miR-122 Renilla luciferase sensor, 48 h; neutral wells = 0, positive control = 100; activation (reporter increase), % at 12.5 µM;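 active = mean replicate activation score at least 90 and every replicate individually at or above 90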;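 also: higher luciferase means less miR-122 activity so hits act as miR-122 inhibitors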
Jurkat NFkB inh – lowers PMA/ionomycin-induced NF-kB signal in Jurkat cells; AID 435003; actives 0.53% (n = 330,000); inhibition, % at 4 µM; PMA/ionomycin-induced NF-kB luciferase reporter, luminescence; in the data active = inhibition above about 50%
FGF22 binding – FGF22 (human) thermal shift binding | recombinant FGF22 thermal shift, SYPRO orange fluorescence; percent of sucrose octasulfate shift, DMSO zero | activity (Tm shift, normalised), % at 9.99 µM | actives 1.5% (n = 340,000) | Q9HCT0;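 active = mean Tm shift, scaled 0 neutral to 100 positive control, at about 1.3% or above, every replicate too, limit read from the data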
Target sequence (Q9HCT0 whole entry, looked up): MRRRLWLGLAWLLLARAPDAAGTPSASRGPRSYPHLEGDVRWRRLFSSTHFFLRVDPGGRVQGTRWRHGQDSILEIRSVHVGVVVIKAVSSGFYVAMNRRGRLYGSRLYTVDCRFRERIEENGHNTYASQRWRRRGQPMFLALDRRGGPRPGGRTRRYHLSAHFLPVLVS
NR2E3 ag-1 – activates human NR2E3 receptor; Q9Y5X4; CHO-S Gal4-NCOR/VP16-NR2E3 two-hybrid, luciferase; inhibition of corepressor binding, % at 3.98 µM; actives 0.35% (n = 360,000); AID 602229;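 active = inhibition above the mean of all tested compounds plus 3 SD, cut at about 70% in these data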;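 also: 0% = DMSO with NR2E3 transfected cells and 100% = cells lacking NR2E3 construct; higher means lower luciferase signal from less NR2E3 corepressor binding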
Target sequence (Q9Y5X4 whole entry, looked up, the tested form may be a part): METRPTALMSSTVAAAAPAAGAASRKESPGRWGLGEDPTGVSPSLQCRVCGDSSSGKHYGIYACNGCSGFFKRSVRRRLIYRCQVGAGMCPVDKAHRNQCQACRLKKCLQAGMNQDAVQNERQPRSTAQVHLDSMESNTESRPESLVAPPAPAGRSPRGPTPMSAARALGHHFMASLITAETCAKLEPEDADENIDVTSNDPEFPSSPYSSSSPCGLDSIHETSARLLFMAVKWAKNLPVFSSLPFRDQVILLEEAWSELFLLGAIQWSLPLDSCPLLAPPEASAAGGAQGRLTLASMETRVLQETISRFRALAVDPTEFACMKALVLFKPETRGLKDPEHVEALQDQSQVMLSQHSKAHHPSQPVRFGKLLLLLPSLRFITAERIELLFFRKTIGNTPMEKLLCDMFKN
697 NFkB inh – lowers PMA/ionomycin-induced NF-kB signal in 697 B cells | 697 B-cell NF-kB luciferase reporter, 16 h | actives 0.33% (n = 330,000) | AID 435022 | inhibition, % at 4 µM; in the data active = inhibition above about 35%
NR2E3 ag-2 – NR2E3 (human) agonism | inhibition of corepressor binding, % at 4.78 µM | AID 2300 | GST-NR2E3/biotin-RetCOR TR-FRET, 1536-well | actives 0.12% (n = 320,000) | Q9Y5X4;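 active = percent inhibition above the cutoff of mean plus 3 SD of all tested compounds, set per screening campaign, cut at about 20% in these data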;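 also: 0% = DMSO wells and 100% = biotin wells as full block of FRET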
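Material: NR2E3–RetCOR corepressor complex | Quantity: 1.35 nM GST-tagged NR2E3 final | Schedule: 5 h at 4 °C | Replication: Singlicate compound wells | Reagent: RetCOR corepressor, biotinylated, 7 nM | Controls: Biotin wells as high control, 0.6% DMSO wells as low control | Signal: TR-FRET, Eu(K)-anti-GST donor, streptavidin-D2 acceptor, ex 340, em 617/671 nm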
NR2E3 ag conf – confirmation of human NR2E3 agonists | shares compounds with NR2E3 ag-1 | CHO-S mammalian two-hybrid NR2E3-NCOR, luciferase luminescence | inhibition, % at 3.98 µM | actives 51% (n = 2,300);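 active = average inhibition above a cutoff equal to the mean inhibition of all tested compounds plus one SD, cut at about 70% in these data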;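 also: 0% = DMSO in NR2E3 cells and 100% = DMSO in cells lacking NR2E3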
GAL4-VP16 luc – reduces GAL4-VP16 reporter signal in NR2E3 counterscreen; inhibition, % at 3.98 µM; actives 29% (n = 2,300); CHO-S GAL4-VP16 luciferase reporter, luminescence; shares compounds with NR2E3 ag-1; AID 624379;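 active = mean inhibition above a cutoff equal to the average over all tested compounds plus one standard deviation, cut at about 70% in these data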;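 also: luciferase from a UAS reporter driven by GAL4-VP16 transactivation; 0% = DMSO with VP16-transfected cells and 100% = DMSO with cells lacking VP16; higher means less reporter light so more repression of VP16 activity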
* hit, by the source's call; [ ] = dose if it differs, or a comment.

Results for CO[C@@H]1CN(C)C(=O)c2cc(NC(=O)Nc3c(C)noc3C)ccc2OC[C@@H](C)N(CCC(F)(F)F)C[C@H]1C ?
FGF22 binding: 0.3

How did O=C(C1=C(O)C(=O)N(CCN2CCOCC2)C1c1cccc(O)c1)c1cc2ccccc2o1 (centres undefined) do in these assays?
miR-122 sensor: -1.7; Jurkat NFkB inh: -14.6; FGF22 binding: -0.1; NR2E3 ag-1: -29.9; 697 NFkB inh: -31.5

What do the screens show for `Cc1ccc(-c2csc(N3CCC(NS(=O)(=O)c4ccc5c(c4)OCCO5)CC3)n2)cc1`?
miR-122 sensor: -0.9; Jurkat NFkB inh: 19.6; NR2E3 ag-1: 88.6*; 697 NFkB inh: -11.8; NR2E3 ag-2: 0.4; NR2E3 ag conf: 99.1*; GAL4-VP16 luc: 89.4*

Results for Cn1c(=O)c2[nH]c(CCCCCCCCc3nc4ccccc4[nH]3)nc2n(C)c1=O ?
miR-122 sensor: -19.7; FGF22 binding: -0.4; NR2E3 ag-1: 68.0; NR2E3 ag conf: 78.8*; GAL4-VP16 luc: 60.6

Results for O=C1OC[C@H](Cc2ccc3c(c2)OCO3)/C1=C\c1ccc2c(c1)OCO2 ?
miR-122 sensor: -11.1; Jurkat NFkB inh: 19.7; NR2E3 ag-1: 52.2; 697 NFkB inh: -35.6; NR2E3 ag-2: -0.1; NR2E3 ag conf: 36.1; GAL4-VP16 luc: 40.3

Results for Cc1occc1-c1n[nH]c(=S)n1-c1ccccc1 ?
miR-122 sensor: -3.0; Jurkat NFkB inh: 11.3; FGF22 binding: 0.1; NR2E3 ag-1: -18.3; 697 NFkB inh: 9.6; NR2E3 ag-2: 8.6

What do the screens show for `CCn1c(=O)cc(OCC(=O)NCCCN2CCC(C)CC2)c2ccccc21`?
Jurkat NFkB inh: -6.9; NR2E3 ag-1: 5.0; 697 NFkB inh: 31.7; NR2E3 ag-2: -1.4

Results for CCn1ncc(/C=C/C(=O)Nc2c(C)nn(Cc3ccc(Cl)cc3Cl)c2C)c1C ?
Jurkat NFkB inh: -2.2; NR2E3 ag-1: 50.2; 697 NFkB inh: -28.6; NR2E3 ag-2: -3.1; NR2E3 ag conf: 32.0; GAL4-VP16 luc: 40.3

How did Cc1ccc(CN2CC(C(=O)Nc3ncc(C)s3)CC2=O)cc1 (centres undefined) do in these assays?
miR-122 sensor: 7.7; Jurkat NFkB inh: 3.8; FGF22 binding: 0.5; NR2E3 ag-1: 83.0*; 697 NFkB inh: -0.9; NR2E3 ag conf: 82.8*; GAL4-VP16 luc: 17.3

How did CCOc1ccc(NS(=O)(=O)c2ccc(C(=O)N3CCCC(C)C3)cc2)cc1 (centres undefined) do in these assays?
Jurkat NFkB inh: -1.1; FGF22 binding: -0.6; NR2E3 ag-1: 54.8; 697 NFkB inh: -19.7; NR2E3 ag-2: 0.1; NR2E3 ag conf: 73.8*; GAL4-VP16 luc: 68.7

How did CCOC(=O)c1ccccc1NC1c2ccccc2C(=O)N1c1cc(C)ccn1 (centres undefined) do in these assays?
miR-122 sensor: -7.9; Jurkat NFkB inh: -4.4; FGF22 binding: 0.0; NR2E3 ag-1: 9.1; 697 NFkB inh: -11.2; NR2E3 ag-2: 0.8

How did CC=Cc1ccc2n(c1=O)C[C@@H]1[C@@H](CO)[C@H](C(=O)NCCOC)[C@H]2N1Cc1nccs1 (mixture of isomers) do in these assays?
FGF22 binding: 0.3

What do the screens show for `c1csc(CNc2ncnc3sccc23)c1`?
miR-122 sensor: -17.5; Jurkat NFkB inh: 44.1; NR2E3 ag-1: 72.1*; 697 NFkB inh: 12.7; NR2E3 ag-2: -1.3; NR2E3 ag conf: 84.4*; GAL4-VP16 luc: 66.0

How did O=C(NC(NNc1ccc([N+](=O)[O-])cc1)(C(F)(F)F)C(F)(F)F)c1ccccc1Cl do in these assays?
miR-122 sensor: -6.5; Jurkat NFkB inh: 7.6; NR2E3 ag-1: -11.5; 697 NFkB inh: 0.3; NR2E3 ag-2: 3.9

Results for Cn1nc(C(F)(F)F)c(/C=N/OC(=O)c2ccccc2)c1SCc1ccccc1Cl ?
Jurkat NFkB inh: -6.0; NR2E3 ag-1: 64.6; 697 NFkB inh: 15.6; NR2E3 ag-2: -4.6; NR2E3 ag conf: 70.6*; GAL4-VP16 luc: 69.5

What do the screens show for `O=C(c1cccc(F)c1)N1C[C@@H]2[C@H](c3ccccc31)[C@@H](CO)N2C(=O)c1cccc(F)c1`?
miR-122 sensor: 30.0[16.7 µM]; FGF22 binding: 1.1

What do the screens show for `c1ccc(C(Cc2nc(-c3ccncc3)no2)c2ccccc2)cc1`?
miR-122 sensor: -4.9; Jurkat NFkB inh: 41.0; NR2E3 ag-1: 64.3; 697 NFkB inh: -28.6; NR2E3 ag-2: -2.2; NR2E3 ag conf: 74.9*; GAL4-VP16 luc: 56.1

How did C[C@@H]1CN([C@@H](C)CO)C(=O)c2cc(NC(=O)Nc3cccc4ccccc34)ccc2O[C@@H]1CN(C)S(=O)(=O)c1ccccc1 do in these assays?
miR-122 sensor: -5.4[16.7 µM]; FGF22 binding: 0.1

What do the screens show for `CCOc1cc(/C=C2\SC(=N)N(c3nonc3N)C2=O)ccc1OCC(N)=O`?
miR-122 sensor: 0.0; Jurkat NFkB inh: 8.3; NR2E3 ag-1: 3.4; 697 NFkB inh: 13.8; NR2E3 ag-2: 2.5

How did COc1cccc(-c2cccc(NC(=O)C3CCN(Cc4nccs4)CC3)c2)c1 do in these assays?
miR-122 sensor: -2.1; Jurkat NFkB inh: 1.9; FGF22 binding: -0.3; NR2E3 ag-1: -30.3; 697 NFkB inh: 5.6; NR2E3 ag-2: 0.6

Results for Cc1ccccc1C(=O)Oc1cccc(Nc2ncnc3ccccc23)c1 ?
miR-122 sensor: 0.3; Jurkat NFkB inh: 30.4; NR2E3 ag-1: 72.0*; 697 NFkB inh: -61.7; NR2E3 ag-2: -1.7; NR2E3 ag conf: 42.6; GAL4-VP16 luc: 67.6

What do the screens show for `S=C(NN=C(c1ccccc1)c1ccccn1)N(Cc1ccccn1)Cc1ccccn1`?
FGF22 binding: -0.8; NR2E3 ag-1: 92.2*; NR2E3 ag conf: 99.6*; GAL4-VP16 luc: 78.7*

How did COc1ccc(S(=O)(=O)N2CCOCC2)cc1NC(=O)CSc1n[nH]c(=O)n1C1CC1 do in these assays?
miR-122 sensor: 0.5; Jurkat NFkB inh: -3.9; FGF22 binding: 0.0; NR2E3 ag-1: -5.4; 697 NFkB inh: 10.2; NR2E3 ag-2: 5.4

What do the screens show for `CCOc1cc(/C=N/Nc2cc(C)nc(-n3nc(C)cc3C)n2)ccc1O`?
miR-122 sensor: 12.0; Jurkat NFkB inh: 32.3; FGF22 binding: 0.3; NR2E3 ag-1: 90.5*; 697 NFkB inh: -27.7; NR2E3 ag-2: 0.2; NR2E3 ag conf: 2.8; GAL4-VP16 luc: -10.8

What do the screens show for `CCN(CC(=O)Nc1c(F)cccc1F)C(=O)c1ccc(N2CCCCC2)c([N+](=O)[O-])c1`?
miR-122 sensor: 4.1; Jurkat NFkB inh: 11.2; FGF22 binding: -0.1; NR2E3 ag-1: 56.7; 697 NFkB inh: -7.4; NR2E3 ag-2: -2.5; NR2E3 ag conf: 33.6; GAL4-VP16 luc: 38.5

What do the screens show for `O=C1N[C@@H](Cc2ccccc2)COC(=O)[C@@H](Cc2ccc(F)cc2)C/C=C\C[C@@H]1CC(=O)N(CCO)Cc1ccccc1`?
miR-122 sensor: 9.3; Jurkat NFkB inh: -21.2; FGF22 binding: -0.8; NR2E3 ag-1: -16.9; 697 NFkB inh: -18.4
